# Source: ChEMBL document CHEMBL1156256, “Poly(ethylene glycol) (PEG-400) as an alternative reaction solvent for the synthesis of some new 1-(4-(4'-chlorophenyl)-2-thiazolyl)-3-aryl-5-(2-butyl-4-chloro-1H-imidazol-5yl)-2-pyrazolines and their in vitro antimicrobial evaluation” (2010)
# Experiments:
# Salmonella enterica = experiment: Antibacterial activity against Salmonella typhi MTCC 98 after 24 hrs by agar diffusion method; assay type: functional, Salmonella enterica subsp. enterica serovar Typhi; conditions: for MIC: Salmonella enterica, MTCC 98, 24 h
# How it was run: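 NCCLS agar diffusion. Strain kept on nutrient agar slant at 37 ± 0.5 °C for 24 h. Nutrient agar plates seeded with 0.1 mL of a 10⁵ CFU/mL suspension in sterile 0.85% saline. Plates incubated at 37 ± 0.5 °C for 24 h. Read-out: zone of inhibition (mm) and MIC.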
# Escherichia coli = experiment: Antibacterial activity against Escherichia coli MTCC 2939 after 24 hrs by agar diffusion method; assay type: functional; conditions: for MIC: Escherichia coli, MTCC 2939, 24 h
# How it was run: (§1)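 Agar well diffusion following NCCLS. Bacteria kept on nutrient agar slants at 37 ± 0.5 °C for 24 h. Nutrient agar plates seeded with 0.1 mL of culture suspension in 0.85% sterile saline (10⁵ CFU/mL). Plates incubated at 37 ± 0.5 °C for 24 h. Zone of inhibition recorded in mm, and MIC noted. 1% DMSO used as control.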
# Aspergillus niger = experiment: Antifungal activity against Aspergillus niger MTCC 281 after 24 to 48 hrs by agar diffusion method; assay type: functional
# How it was run: (§2)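 Fungi grown on potato dextrose agar slants at 27 ± 0.2 °C for 24–48 h until sporulation. Spores suspended in sterile water with 1% Tween-80 and counted by haemocytometer (10⁶ CFU/mL). 0.1 mL spread on 2% agar PDA plates and held at 27 °C for 12 h. Wells then received 0.1 mL of compound at graded concentrations for MIC. Plates refrigerated 20 min for diffusion, then incubated at 27 ± 0.2 °C for […]. Zone read in mm. 1% DMSO used as control.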
# Penicillium chrysogenum = experiment: Antifungal activity against Penicillium chrysogenum MTCC 160 after 24 to 48 hrs by agar diffusion method; assay type: functional; how it was run: as §2
# Fusarium verticillioides = experiment: Antifungal activity against Fusarium moniliforme MTCC 156 after 24 to 48 hrs by agar diffusion method; assay type: functional; how it was run: as §2
# Staphylococcus aureus = experiment: Antibacterial activity against Staphylococcus aureus MTCC 96 after 24 hrs by agar diffusion method; assay type: functional; conditions: for MIC: Staphylococcus aureus, MTCC 96, 24 h; how it was run: as §1
# Bacillus subtilis = experiment: Antibacterial activity against Bacillus subtilis MTCC 441 after 24 hrs by agar diffusion method; assay type: functional; conditions: for MIC: Bacillus subtilis, MTCC 441, 24 h; how it was run: as §1
# Candida albicans = experiment: Antifungal activity against Candida albicans MTCC 183 after 24 to 48 hrs by agar diffusion method; assay type: functional; how it was run: as §2
# Trichoderma viride = experiment: Antifungal activity against Trichoderma viride MTCC 167 after 24 to 48 hrs by agar diffusion method; assay type: functional; how it was run: as §2
# [1] = Penicillium chrysogenum, MTCC 160
# [2] = Fusarium verticillioides, MTCC 156
Compound,inhibition zone (IZ) (Salmonella enterica) [mm],MIC (Salmonella enterica) [mg/L],inhibition zone (IZ) (Escherichia coli) [mm],MIC (Escherichia coli) [mg/L],inhibition zone (IZ) (Aspergillus niger) [mm],"MIC (Aspergillus niger; Aspergillus niger, MTCC 281) [mg/L]",inhibition zone (IZ) (Penicillium chrysogenum) [mm],MIC (Penicillium chrysogenum; [1]) [mg/L],inhibition zone (IZ) (Fusarium verticillioides) [mm],MIC (Fusarium verticillioides; [2]) [mg/L],inhibition zone (IZ) (Staphylococcus aureus) [mm],MIC (Staphylococcus aureus) [mg/L],inhibition zone (IZ) (Bacillus subtilis) [mm],MIC (Bacillus subtilis) [mg/L],inhibition zone (IZ) (Candida albicans) [mm],"MIC (Candida albicans; Candida albicans, MTCC 183) [mg/L]",inhibition zone (IZ) (Trichoderma viride) [mm],"MIC (Trichoderma viride; Trichoderma viride, MTCC 167) [mg/L]",further results
CCCCc1nc(Cl)c(C2CC(c3cc(Cl)cc(Br)c3O)=NN2c2nc(-c3ccc(Cl)cc3)cs2)[nH]1 (stereo not drawn),18,25,21,25,18,25,16,25,10,50,16,25,15,25,16,25,15,25,
CCCCc1nc(Cl)c(C2CC(c3cc(I)cc(I)c3O)=NN2c2nc(-c3ccc(Cl)cc3)cs2)[nH]1 (stereo not drawn),18,25,20,25,19,25,16,25,16,25,16,25,20,25,18,25,20,25,
CCCCc1nc(Cl)c(C2CC(c3cc(Cl)c(C)c(Br)c3O)=NN2c2nc(-c3ccc(Cl)cc3)cs2)[nH]1 (stereo not drawn),12,50,15,25,15,25,9,50,15,25,11,50,18,25,12,50,16,50,
CCCCc1nc(Cl)c(C2CC(c3cc(Cl)ccc3O)=NN2c2nc(-c3ccc(Cl)cc3)cs2)[nH]1 (stereo not drawn),12,50,18,25,16,25,12,25,15,25,16,25,18,25,16,25,15,25,
CCCCc1nc(Cl)c(C2CC(c3cc(Cl)cc(Cl)c3O)=NN2c2nc(-c3ccc(Cl)cc3)cs2)[nH]1 (stereo not drawn),18,25,21,25,19,25,18,25,15,25,16,25,22,25,16,25,18,25,
CCCCc1nc(Cl)c(C2CC(c3cc(Br)cc(Br)c3O)=NN2c2nc(-c3ccc(Cl)cc3)cs2)[nH]1 (stereo not drawn),19,25,22,25,20,25,18,25,14,25,18,25,21,25,20,25,18,25,
CCCCc1nc(Cl)c(C2CC(c3cc(C)cc(Br)c3O)=NN2c2nc(-c3ccc(Cl)cc3)cs2)[nH]1 (stereo not drawn),12,50,16,25,10,50,13,50,9,50,12,50,14,50,12,25,14,25,
CCCCc1nc(Cl)c(C2CC(c3ccc(OC)cc3)=NN2c2nc(-c3ccc(Cl)cc3)cs2)[nH]1 (stereo not drawn),14,50,16,25,16,25,12,50,12,25,18,25,16,25,14,25,14,25,
CCCCc1nc(Cl)c(C2CC(c3ccc(Cl)cc3)=NN2c2nc(-c3ccc(Cl)cc3)cs2)[nH]1 (stereo not drawn),10,50,16,25,12,50,10,50,11,50,12,50,14,50,14,25,11,50,
CCCCc1nc(Cl)c(C2CC(c3cc(C)cc(I)c3O)=NN2c2nc(-c3ccc(Cl)cc3)cs2)[nH]1 (stereo not drawn),15,25,14,50,14,25,12,25,10,50,15,25,12,50,11,50,14,25,
CN(C)[C@@H]1C(O)=C(C(N)=O)C(=O)[C@@]2(O)C(O)=C3C(=O)c4c(O)cccc4[C@@](C)(O)[C@H]3C[C@@H]12 [TETRACYCLINE],28,25,30,25,,,,,,,30,25,32,25,,,,,
NYSTATIN,,,,,18,,16,,16,,,,,,18,,18,,MIC (Aspergillus niger): 25 mg/L; MIC (Penicillium chrysogenum): 25 mg/L; MIC (Fusarium verticillioides): 25 mg/L; MIC (Candida albicans): 25 mg/L; MIC (Trichoderma viride): 25 mg/L
